Our source for the cytotoxicity values is ChEMBL document CHEMBL4513216, “Probing the Open Global Health Chemical Diversity Library for Multistage-Active Starting Points for Next-Generation Antimalarials” (ACS Infect Dis, 2020).

A short description of the data set: Toxicity liver stage against HepG2, at 10uM. It counts as cell-based. The arrangement: test concentration 10 uM, cell line HepG2-A16-CD81EGFP. As to conditions: human, HepG2-A16-CD81EGFP cells; read-out: INHIBITION
The method, boiled down:
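Uninfected HepG2-A16-CD81EGFP cells, 3 × 10^3 per well, 1536-well, plated on prespotted compound at 10 μM final, parasite-free screening media added to match infected plates; puromycin 10 μM positive, DMSO 0.5% negative; run in parallel with 48 h PbLuc assay at 37 °C, 5% CO2; viability by CellTiter-Glo luminescence, normalized to controls.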
Regarding `CCOC(=O)CCC(=O)NC(C)c1ccc(NC(=O)CC)cc1` (stereo not drawn), the cytotoxicity at 10 µM was determined as 0.097%.

Regarding `CC(C)(C)C(=O)N1CC[C@@H]2[C@H](CC1)N(S(C)(=O)=O)CCS2(=O)=O`, the cytotoxicity at 10 µM worked out at 0.64%.

As for `Cc1cccc(CN2C(=O)CCC23CCN(Cc2nccn2C)CC3)n1`, the cytotoxicity at 10 µM came out at 5.47%.

As for `Cc1c(C)n(CC(O)CN2CCC(C)CC2)c2c(Cl)cccc12` (stereo not drawn), the cytotoxicity at 10 µM is -5.12%.

Take `CCOC(=O)c1cn(CC(O)c2ccccc2OC)nn1` (stereo not drawn): the cytotoxicity at 10 µM was -4.06%.

In the case of `O=C(c1cnc2ccc(F)cc2c1NCc1ccco1)N1CCCC1`, the cytotoxicity at 10 µM is -54.5%.

On to `CN(C)c1cc(CC(NC(=O)C2CC2)c2ccccc2)nc(C2CC2)n1` (stereo not drawn), for which the cytotoxicity at 10 µM was determined as 5.73%.

`Cc1nn(C)cc1S(=O)(=O)N[C@@H]1CCC[C@@H](N2CCCC2)[C@@H]1O`: the cytotoxicity at 10 µM was -3.02%.

In the case of `Cc1nn(C)c(C)c1-c1ccc(=O)n(C(C)C(=O)NC2CC2)n1` (stereo not drawn), the cytotoxicity at 10 µM amounted to 0.0475%.

For the compound `CN(CC(=O)NC1CC1)C(=O)c1csc(Br)c1`, the cytotoxicity at 10 µM was -0.872%.

For the compound `CC(C#N)(NC(=O)Cn1cc(I)cn1)C1CC1` (stereo not drawn), the cytotoxicity at 10 µM turned out to be 15.2%.

Consider `CC(=O)NC(C)C1=CCCN(Cc2ccc(C(=O)O)cc2)C1` (stereo not drawn), for which the cytotoxicity at 10 µM was -12.1%.

For `COc1cccc2c1OCC(C(=O)NCCCn1nc(C)c(Cl)c1C)C2` (stereo not drawn), the cytotoxicity at 10 µM is -4.12%.

On to `CN1CCC2(CCCN(S(=O)(=O)c3ccc(-c4cnco4)s3)C2)C1` (stereo not drawn), for which the cytotoxicity at 10 µM was -7.56%.

Turning to `Cc1c(-c2ccccc2)ncn1CC(c1cccnc1)N1CCOCC1` (stereo not drawn), the cytotoxicity at 10 µM came out at 2.11%.

As for `CCN1CCN(C(=O)CCC2CCN(C(C)CSC)CC2)CC1` (stereo not drawn), the cytotoxicity at 10 µM is -0.0154%.

Turning to `O=C(NCC(F)F)c1ccc(S(=O)(=O)N2CCCC(O)C2)cc1` (stereo not drawn), the cytotoxicity at 10 µM came out at 1.29%.

`Nc1cc(C(=O)NCC2CCN(CCc3ccccc3)C2)ccn1` (stereo not drawn): the cytotoxicity at 10 µM is -5.47%.

As to `O=C1COc2cc(C(=O)NS(=O)(=O)c3cc(Cl)ccc3Cl)ccc2N1`, the cytotoxicity at 10 µM is -7.96%.

Turning to `COc1ccc(C2CCCN2Cc2ccc(S(=O)(=O)N(C)C)o2)cc1` (stereo not drawn), the cytotoxicity at 10 µM is -5%.

Take `CCNc1cc2c(nn1)CCN(C(=O)Cc1ccc(C)s1)C2`: the cytotoxicity at 10 µM was -0.375%.

In the case of `CC1CCCN(S(=O)(=O)NCc2ccccc2Cn2cncn2)C1` (stereo not drawn), the cytotoxicity at 10 µM was 1.55%.

Turning to `Cc1cnn(CCC(=O)N2CCCN(c3ccccc3C#N)CC2)c1`, the cytotoxicity at 10 µM was -2.85%.

Consider `CN1CCCc2cc(CNC(=O)c3ccc(-n4cnnc4)cc3)ccc21`, for which the cytotoxicity at 10 µM is -4.9%.

Take `O=C(NCCNc1ccc(C(F)(F)F)cn1)c1cc(Cl)ccc1F`: the cytotoxicity at 10 µM is -8.27%.

With `COc1c(C2CCCN2C(=O)c2ccc(O)nc2)c(C)nn1C` (stereo not drawn), the cytotoxicity at 10 µM was found to be 2.63%.

`Cc1nc2ccccc2nc1CN1CCCCC1Cn1cncn1` (stereo not drawn): the cytotoxicity at 10 µM was -7.36%.

For the compound `Cc1cc(C[S+]([O-])CC(=O)NCc2cccs2)no1` (stereo not drawn), the cytotoxicity at 10 µM was -12.3%.

Regarding `Cc1ccc(NC2CCN(C(=O)c3cccn3C)CC2)nn1`, the cytotoxicity at 10 µM was -3.76%.

`Cc1cc(C(=O)O)cc(S(=O)(=O)Nc2ccc3c(c2)OCO3)c1C`: the cytotoxicity at 10 µM was determined as 0.89%.

`COc1cc(C)nc(N2CCN(C(=O)CNC(C)(C)C)CC2)n1`: the cytotoxicity at 10 µM was -7.67%.

For the compound `CN(C)c1cc(CNC(=O)c2ccc(F)cc2F)ccn1`, the cytotoxicity at 10 µM was -4.82%.

As to `CC(C)C(=O)N1C[C@H]2CCCN[C@H]2C1`, the cytotoxicity at 10 µM turned out to be 1.55%.

For `C[C@@H]1CN(Cc2cccnc2)C[C@]12CCN(CCN1CCCC1)C2=O`, the cytotoxicity at 10 µM was -6.04%.

Consider `Cc1cccc(CN2CCC3(CC2)NC(=O)CC3c2ccccc2)n1` (stereo not drawn), for which the cytotoxicity at 10 µM is -0.508%.

Regarding `CC1=N[C@@]2(CC[C@@H]3CN(CC(=O)N(C)C)C[C@@H]32)C(=O)N1CC1CC1`, the cytotoxicity at 10 µM was -3.9%.

As to `O=C1COC2(COCCN(Cc3cccnc3)C2)CN1c1ccccc1` (stereo not drawn), the cytotoxicity at 10 µM is 9.72%.

Regarding `Cc1ccc(CN2CCc3nnc(CN4CCCC4=O)n3CC2)s1`, the cytotoxicity at 10 µM came to 1.02%.
